Columns and labels:
[1] = molecular target: Major prion protein (Mus musculus) (UniProt P04925); assay: Binding affinity at mouse PrPC at 40 uM by SPR assay
[2] = molecular target: Major prion protein (Homo sapiens) (UniProt P04156); assay: Binding affinity at human PrPC at 40 uM by SPR assay
[3] = Inhibition of PrPSc formation in mouse SMB cells at 2.5 uM after 5 days […] relative to control; format: functional; conditions: 120 h
Method in brief: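 Scrapie-infected SMB mouse cells seeded at 3 × 10⁴ per well, attached 24 h, then exposed 5 days to compound. DMSO stocks were 400× final, diluted 20-fold into Hank's salt solution, then 20-fold into medium. Lysates were dot-blotted at about 30-40 µg protein, guanidine thiocyanate treated, and probed with anti-PrP 6H4 with ECL detection. PrP^Sc was expressed relative to untreated control, as the mean of triplicates with standard deviation.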

Major prion protein (Mus musculus), sequence (P04925 whole entry): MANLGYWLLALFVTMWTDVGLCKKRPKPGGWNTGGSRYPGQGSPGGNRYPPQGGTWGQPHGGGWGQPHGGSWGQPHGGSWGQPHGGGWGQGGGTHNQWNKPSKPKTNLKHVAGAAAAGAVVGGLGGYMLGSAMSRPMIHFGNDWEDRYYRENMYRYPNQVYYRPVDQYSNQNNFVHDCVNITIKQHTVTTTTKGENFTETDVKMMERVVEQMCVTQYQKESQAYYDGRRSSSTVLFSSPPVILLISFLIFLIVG

SMILES | RUmax [1] [%] | RUmax [2] [%] | inhibition at 2.5 µM [3] [%]
Cc1ccc(C(=O)Nc2sc(-c3ccccc3)nc2-c2ccccc2)s1 | 0 | 19.8 | –
COc1ccc(C(=O)Nc2oc(-c3ccccc3)nc2-c2ccccc2)cc1 | 0 | 0 | –
O=C(Nc1sc(-c2ccccc2)nc1-c1ccccc1)c1nc2ccccc2s1 | 0 | 40.1 | –
O=C(Nc1oc(-c2ccccc2)nc1-c1ccccc1)c1cccnc1 | 40 | 37.3 | –
O=C(Nc1sc(-c2ccccc2)nc1-c1ccccc1)c1cccnc1 | 0 | 0 | –
O=C(Nc1oc(-c2ccccc2)nc1-c1ccccc1)c1ccc(F)cc1 | 0 | 0 | –
O=C(Nc1sc(-c2ccccc2)nc1-c1ccccc1)c1ccc([N+](=O)[O-])o1 | 0 | 0 | –
O=C(Nc1sc(-c2ccccc2)nc1-c1ccccc1)c1ccccc1 | 0 | 0 | –
O=C(Nc1sc(-c2ccccc2)nc1-c1ccccc1)c1ccno1 | 0 | 0 | –
O=C(Nc1oc(-c2ccccc2)nc1-c1ccccc1)c1cc2ccccc2s1 | 59.6 | 48 | –
O=C(Nc1sc(-c2ccccc2)nc1-c1ccccc1)c1ccccc1C(F)(F)F | 0 | 0 | –
O=C(Nc1sc(-c2ccccc2)nc1-c1ccccc1)C(F)(F)F | 18.7 | 9.5 | 13.7
O=C(Nc1oc(-c2ccccc2)nc1-c1ccccc1)C1CC1 | 0 | 0 | –
CCCC(CCC)C(=O)Nc1sc(-c2ccccc2)nc1-c1ccccc1 | 0 | 0 | –
O=C(Nc1oc(-c2ccccc2)nc1-c1ccccc1)c1ccco1 | 0 | 3.8 | –
CC(C)(C)OC(=O)Nc1oc(-c2ccccc2)nc1-c1ccccc1 | 10.6 | 11.3 | –
O=C(Nc1sc(-c2ccccc2)nc1-c1ccccc1)C1CC1 | 0 | 0 | –
O=C(Nc1oc(-c2ccccc2)nc1-c1ccccc1)c1ccncc1 | 0 | 0 | –
O=C(Nc1oc(-c2ccccc2)nc1-c1ccccc1)c1cccs1 | 37.4 | 27.5 | –
O=C(Nc1oc(-c2ccccc2)nc1-c1ccccc1)c1cc2ccccc2o1 | 58 | 48.9 | –
O=C(Nc1oc(-c2ccccc2)nc1-c1ccccc1)c1ccc(C(F)(F)F)cc1 | 0 | 0 | –
O=C(Nc1sc(-c2ccccc2)nc1-c1ccccc1)c1ccncc1 | 8.5 | 5 | –
O=C(Nc1sc(-c2ccccc2)nc1-c1ccccc1)c1ccco1 | 8.4 | 6.5 | –
O=C(Nc1sc(-c2ccccc2)nc1-c1ccccc1)c1ccc(C(F)(F)F)cc1 | 0 | 0 | –
O=C(Nc1oc(-c2ccccc2)nc1-c1ccccc1)c1ccc([N+](=O)[O-])o1 | 0 | 0 | –
O=C(Nc1oc(-c2ccccc2)nc1-c1ccccc1)c1ccc2ccccc2n1 | 0 | 0 | –
O=C(Nc1sc(-c2ccccc2)nc1-c1ccccc1)c1cccc(C(F)(F)F)c1 | 0 | 65 | –
O=C(Nc1oc(-c2ccccc2)nc1-c1ccccc1)c1ccno1 | 21.7 | 18.3 | –
O=C(Nc1oc(-c2ccccc2)nc1-c1ccccc1)C(F)(F)F | 22 | 13.7 | 35.1
O=C(Nc1sc(-c2ccccc2)nc1-c1ccccc1)c1cc2ccccc2s1 | 0 | 21.1 | –
